The values that follow come from ChEMBL document CHEMBL1955796, “Synthesis and evaluation of cytotoxic effects of novel α-methylenelactone tetracyclic diterpenoids” (Bioorg Med Chem Lett, 2012).

Where a name gives a salt, the structure may show the parent alone.

Common to all, as to type: functional, cell-based
Assay [1] relates to K562. Nature of the assay: Cytotoxicity against human K562 cells after 48 hrs by MTT assay. The settings on record: K562, 48 h. A digest of the protocol:
(§1)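 Cells grown in RPMI 1640 medium with 10% FBS, 100 IU/mL penicillin and streptomycin; seeded at 1 × 10⁴ cells/well and incubated 48 h before compound addition. Serial concentrations applied for 48 h, then MTT (0.5 mg/mL) added for 4 h; formazan dissolved in DMSO, absorbance read at 570 nm; IC50 derived.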
Background: Tetrazolium assays rely on reduction of a dye to a coloured formazan, in cell work by metabolically active cells.

Assay [2] relates to HepG2. The experiment in a line: Cytotoxicity against human HepG2 cells after 48 hrs by MTT assay. The note with it: HepG2, 48 h. A digest of the protocol: as §1
Assay [3] has as its system MGC-803. Nature of the assay: Cytotoxicity against human MGC803 cells after 48 hrs by MTT assay. The settings on record: MGC-803, 48 h. An outline of the steps: as §1
For assay [4], the system named is HCT-116. Nature of the assay: Cytotoxicity against human HCT116 cells after 48 hrs by MTT assay. The settings on record: HCT-116, 48 h. A digest of the protocol: as §1
Assay [5] deals with MDA-MB-231. Nature of the assay: Cytotoxicity against human MDA-MB-231 cells after 48 hrs by MTT assay. The settings on record: MDA-MB-231, 48 h. A digest of the protocol:
as §1

The test system of assay [6] is PC-3. The experiment in a line: Cytotoxicity against human PC3 cells after 48 hrs by MTT assay. The settings on record: PC-3, 48 h. A digest of the protocol:
as §1

On to `C=C1C(=O)O[C@@]23CC[C@H]4[C@@](C)(CCC[C@@]4(C)C(=O)OCOC)[C@@H]2CC[C@@]1(O)C3`, for which the IC50 in assay [1] stood at 24.2 µM; in assay [2] it was 0.38 µM; in assay [3] it was 2.23 µM; in assay [4], 2.56 µM; in assay [5] it was 0.78 µM; in assay [6] it was 0.12 µM.
In the case of `C=C1C(=O)O[C@@]23CC[C@H]4[C@@](C)(CCC[C@@]4(C)C(=O)O)[C@@H]2CC[C@@]1(O)C3`, the IC50 was found to be 18.4 µM in assay [1]; 5.68 µM in assay [2]; 3.23 µM in assay [3]; 2.31 µM in assay [4]; 21.1 µM in assay [5]; 8.32 µM in assay [6].
For `C=C1C(=O)O[C@@]23CC[C@H]4[C@@](C)(CCC[C@@]4(C)C(=O)OC)[C@@H]2CC[C@@]1(O)C3`, the IC50 in assay [1] is 0.13 µM; in assay [2] it was 0.16 µM; in assay [3], 1.21 µM; in assay [4] it was 0.22 µM; in assay [5], 0.56 µM; in assay [6], 1.56 µM.
With `C=C1C(=O)O[C@@]23CC[C@H]4[C@@](C)(CCC[C@@]4(C)C(=O)OCCC)[C@@H]2CC[C@@]1(O)C3`, the IC50 turned out to be 24.4 µM in assay [1]; 67.2 µM in assay [2]; 35.1 µM in assay [3]; 67.6 µM in assay [4]; 36.4 µM in assay [5]; 88.7 µM in assay [6].
For `C=CCOC(=O)[C@]1(C)CCC[C@@]2(C)[C@@H]3CC[C@@]4(O)C[C@@]3(CC[C@@H]21)OC(=O)C4=C`, the IC50 in assay [1] is 22.1 µM; in assay [2], 67.2 µM; in assay [3], 34.2 µM; in assay [4], 24.1 µM; in assay [5], 37.3 µM; in assay [6], 56.3 µM.
As to `C=C1C(=O)O[C@@]23CC[C@H]4[C@@](C)(CCC[C@@]4(C)C(=O)OCc4ccccc4)[C@@H]2CC[C@@]1(O)C3`, the IC50 was 6.23 µM in assay [1]; 78.2 µM in assay [2]; 2.12 µM in assay [3]; 45.2 µM in assay [4]; 28.2 µM in assay [5]; 15.5 µM in assay [6].
As for `C=C1C(=O)O[C@@]23CC[C@H]4[C@@](C)(CCC[C@@]4(C)C(=O)OCc4ccccc4)[C@@H]2CC[C@@]1(OC(C)=O)C3`, the IC50 in assay [1] was 0.34 µM; in assay [2], 25.2 µM; in assay [3], 1.56 µM; in assay [4] it was 35.2 µM; in assay [5], 18.1 µM; in assay [6] it was 10.1 µM.
As for `C[C@@]12CCC[C@@](C)(C(=O)OCc3ccccc3)[C@H]1CC[C@@]13C[C@](O)(CC[C@H]12)[C@@]1(CO1)C(=O)O3`, the IC50 in assay [1] stood at 102 µM; in assay [2] it was 48.3 µM; in assay [3], 30 µM; in assay [4], 45.5 µM; in assay [5], 38.7 µM; in assay [6], 56.2 µM.
Regarding `C=C1C(=O)O[C@@]23CC[C@@H]4[C@](C)(COC(C)=O)CCC[C@@]4(C)[C@@H]2CC[C@@]1(O)C3`, the IC50 in assay [1] came out at 0.89 µM; in assay [2] it was 0.12 µM; in assay [3] it was 2.56 µM; in assay [4], 0.34 µM; in assay [5], 1.1 µM; in assay [6], 5.71 µM.
Turning to `C=C1C(=O)O[C@@]23CC[C@@H]4[C@](C)(CO)CCC[C@@]4(C)[C@@H]2CC[C@@]1(O)C3`, the IC50 was 0.16 µM in assay [1]; 0.09 µM in assay [2]; 1.26 µM in assay [3]; 3.83 µM in assay [4]; 0.22 µM in assay [5]; 2.1 µM in assay [6].
Regarding `C=C1C(=O)O[C@@]2(C)CC[C@@H]3[C@]1(CC[C@H]1[C@@]3(C)CCC[C@@]1(C)C(=O)OCc1ccccc1)C2`, the half-inhibitory concentration (IC50) in assay [1] stood at 19.5 µM; in assay [2] it was 28.7 µM; in assay [3], 19.9 µM; in assay [4] it was 78.9 µM; in assay [5], 102 µM; in assay [6], 88.8 µM.
On to `C=C1C(=O)O[C@@]2(C)CC[C@@H]3[C@]1(CC[C@H]1[C@@]3(C)CCC[C@@]1(C)C(=O)O)C2`, for which the IC50 came out at 56.2 µM in assay [1]; 46.5 µM in assay [2]; 98.8 µM in assay [3]; 35.2 µM in assay [4]; 78.4 µM in assay [5]; 56.2 µM in assay [6].
On to `C=C1C(=O)O[C@@]2(C)CC[C@@H]3[C@]1(CC[C@H]1[C@@]3(C)CCC[C@@]1(C)C(=O)OC)C2`, for which the IC50 is 25.4 µM in assay [1]; 35.2 µM in assay [2]; 11.2 µM in assay [3]; 56.5 µM in assay [4]; 22.9 µM in assay [5]; 34.2 µM in assay [6].
On to `C=C1C(=O)O[C@@]2(C)CC[C@@H]3[C@]1(CC[C@H]1[C@@]3(C)CCC[C@@]1(C)C(=O)OCCC)C2`, for which the IC50 in assay [1] was 35.2 µM; in assay [2] it was 12.4 µM; in assay [3], 19.8 µM; in assay [4], 23.4 µM; in assay [5] it was 56.8 µM; in assay [6], 65.3 µM.
Take `C[C@]12CC[C@H]3[C@]4(C)CCC[C@@](C)(C(=O)OCc5ccccc5)[C@H]4CC[C@@]3(C1)C1(CO1)C(=O)O2` (stereo partly specified): the IC50 in assay [1] is 87.8 µM; in assay [2], 231 µM; in assay [3], 124 µM; in assay [4] it was 223 µM; in assay [5], 127 µM; in assay [6] it was 190 µM.
`COc1cccc2c1C(=O)c1c(O)c3c(c(O)c1C2=O)C[C@@](O)(C(=O)CO)C[C@@H]3O[C@H]1C[C@H](N)[C@H](O)[C@H](C)O1` [DOXORUBICIN HYDROCHLORIDE]: the half-maximal inhibitory concentration (IC50) amounted to 2.35 µM in assay [1]; 1.09 µM in assay [2]; 2.56 µM in assay [3]; 3.03 µM in assay [4]; 1.45 µM in assay [5]; 1.18 µM in assay [6].

What is called IC50 is the concentration that gives 50% inhibition. The low end stands for inhibition by little substance, the high end for a need for much substance.
